Published values collected from several papers.
Protocols differ between the studies behind these lines.
GLP1R: Glucagon-like peptide 1 receptor (GLP1R, Homo sapiens, UniProt P43220)
DRD3: D(3) dopamine receptor (DRD3, Homo sapiens, UniProt P35462)

| Structure (SMILES) | target | test | quantity | value |
| --- | --- | --- | --- | --- |
| CC[C@H](C)[C@H](NC(=O)[C@H](Cc1ccccc1)NC(=O)[C@H](CCC(=O)O)NC(=O)[C@H](CCCCN)NC(=O)[C@H](C)NC(=O)[C@H](C)NC(=O)[C@H](CCC(N)=O)NC(=O)CNC(=O)[C@H](CCC(=O)O)NC(=O)[C@H](CC(C)C)NC(=O)[C@H](Cc1ccc(O)cc1)NC(=O)[C@H](CO)NC(=O)[C@@H](NC(=O)[C@@H](NC(=O)[C@H](CC(=O)O)NC(=O)[C@H](CO)NC(=O)[C@@H](NC(=O)[C@H](Cc1ccc(O)cc1)NC(=O)[C@@H](NC(=O)CNC(=O)[C@H](CCC(=O)O)NC(=O)[C@H](C)NC(=O)[C@@H](N)Cc1c[nH]cn1)[C@@H](C)O)[C@@H](C)O)[C@@H](C)CC)[C@@H](C)O)C(=O)N[C@@H](C)C(=O)N[C@@H](Cc1c[nH]c2ccccc12)C(=O)N[C@@H](CC(C)C)C(=O)N[C@H](C(=O)N[C@@H](CC(N)=O)C(=O)NCC(=O)N[C@@H](CCCNC(=N)N)C(=O)NCC(=O)O)C(C)C | GLP1R | reporter gene, agonist, luciferase | EC50 | 0.863 nM |
| C[C@H](N)Cn1ncc2ccc3c(c21)CCCO3 | 5-hydroxytryptamine receptor 2C (Rattus norvegicus, UniProt P08909) | calcium signal, agonist | EC50 | 15.7 nM |
| Cc1cccc(-c2ccnc3c(C(N)=O)cnn23)c1 | Toll-like receptor 8 (TLR8, Homo sapiens, UniProt Q9NR97) | reporter gene | IC50 | 67 nM |
| CCCCNNC(=O)c1ccc(Br)cc1 | Histone deacetylase 5 (HDAC5, Homo sapiens, UniProt Q9UQL6) | enzyme activity, inhibitor, fluorescence | IC50 | > 100000 nM |
| CC(C)[C@@H](Nc1nc(Cl)nc2c1ncn2[C@H]1[C@H](O)[C@H](O)[C@]2(CN)C[C@H]12)C1CC1 | DRD3 | ligand displacement, radioligand | Ki | 3470 nM |
| CCN(CC)c1ccc(/C=N/NC(=O)c2ccc(O)cc2)cc1 | Protein smoothened (SMO, Homo sapiens, UniProt Q99835) | ligand displacement | IC50 | 100 nM |
| CC(CCc1ccccc1)NC(C)C(O)c1ccc(O)cc1 (centres unmarked) | DRD3 | ligand displacement, radioligand | IC50 | 1290 nM |
| CO/N=C1\C[C@]2(C[C@@H]3C[C@@H](C/C=C(\C)C[C@@H](C)/C=C/C=C4\CO[C@@H]5[C@H](O)C(C)=C[C@@H](C(=O)O3)[C@]45O)O2)O[C@H](/C(C)=C/C(C)C)[C@H]1C | Nuclear receptor subfamily 1 group I member 3 (Homo sapiens, UniProt Q14994) | reporter gene, antagonist | IC50 | 44100 nM |
| CCCC[C@@H](NC(=O)[C@@H](N)Cc1c(C)cc(O)cc1C)C(=O)NCC(=O)N[C@@H](Cc1ccc(F)cc1)C(=O)N(C)CCC[C@@]1(c2ccc(F)cc2)OCc2cc(C#N)ccc21 | DRD3 | ligand displacement, radioligand | Ki | 2000 nM |
| c1cc[c]([Sn]([c]2ccccc2)[c]2ccccc2)cc1 | Peroxisome proliferator-activated receptor gamma (PPARG, Homo sapiens, UniProt P37231) | reporter gene, agonist, luciferase | EC50 | 20 nM |
| CC[C@H](C)[C@H](NC(=O)[C@H](CC(=O)O)NC(=O)[C@H](CC(N)=O)NC(=O)[C@@H](NC(=O)[C@H](Cc1ccccc1)NC(=O)[C@H](CO)NC(=O)CNC(=O)[C@H](CC(=O)O)NC(=O)[C@H](C)NC(=O)[C@@H](N)Cc1c[nH]cn1)[C@@H](C)O)C(=O)N[C@@H](CC(N)=O)C(=O)N[C@@H](CCCCN)C(=O)N[C@H](C(=O)N[C@@H](CC(C)C)C(=O)N[C@@H](CC(=O)O)C(=O)N[C@H](C(=O)N[C@H](C(=O)N[C@@H](C)C(=O)N[C@@H](C)C(=O)N[C@@H](CCC(N)=O)C(=O)N[C@@H](CCC(=O)O)C(=O)N[C@@H](Cc1ccccc1)C(=O)N[C@@H](CC(C)C)C(=O)N[C@@H](CC(=O)O)C(=O)N[C@@H](Cc1c[nH]c2ccccc12)C(=O)N[C@H](C(=O)N[C@H](C(=O)N[C@@H](CC(N)=O)C(=O)N[C@H](C(=O)N[C@@H](CCC(N)=O)C(=O)N[C@H](C(=O)N[C@H](C(=O)N[C@@H](CCC(=O)O)C(=O)O)[C@@H](C)O)C(C)C)[C@@H](C)O)[C@@H](C)CC)C(C)C)[C@@H](C)CC)[C@@H](C)CC)C(C)C | GLP1R | reporter gene, agonist, luciferase | EC50 | 29.9 nM |
| CC(C)[C@@H]1NC(=O)[C@H](CO)NC(=O)[C@H](CO)NC(=O)[C@H](CO)N(C)C(=O)[C@H](CC(=O)O)NC(=O)[C@H](CO)NC(=O)[C@H](Cc2ccccc2)NC(=O)CSC[C@@H](C(=O)NCC(N)=O)NC(=O)[C@H](CC(N)=O)NC(=O)[C@H](CCCNC(=N)N)NC(=O)[C@H](C)NC(=O)[C@H](Cc2ccc(-c3ccccc3)cc2)NC(=O)[C@H](CC(N)=O)NC(=O)[C@@H]2CCCN2C1=O | Protein Mdm4 (MDM4, Homo sapiens, UniProt O15151) | ligand displacement, TR-FRET | Ki | > 8880 nM |
| CC(C)NCC1CCc2cc(CO)c([N+](=O)[O-])cc2N1 (centres unmarked) | DRD3 | ligand displacement, radioligand | IC50 | 7400 nM |
| O=C(O[C@@H]1Cc2c(O)cc(O)cc2O[C@@H]1c1cc(O)c(O)c(O)c1)c1cc(O)c(O)c(O)c1 | Maltase-glucoamylase (Homo sapiens, UniProt O43451) | enzyme activity, inhibitor | Ki | 5930 nM |
